Experimental data: ChEMBL document CHEMBL1133723, “Developing a dynamic pharmacophore model for HIV-1 integrase” (J Med Chem, 2000)
*1 amine or outer side, *2 acyl side, *3 side chain or, on linkers, in order; H or OH if unused. Where a SMILES comes first, the peptide text is derived from it. Bridges are numbered along the chain shown (N, C = ends). [ ]: non-standard residue; d: D form. The star is where a group is joined. X1 = NC1=N[C@@H]([C@H](N[*:1])C(=O)[*:2])C[C@H](O)N1; ΔAla(Z-3-ureido) = NC(=O)N/C=C(\N)C(=O)O; pNA = O=[N+]([O-])c1ccc(N*)cc1; AMC = Cc1cc(=O)oc2cc(N*)ccc12; β3hOrn = NCCC[C@H](N)CC(=O)*; Dap = NC[C@H](N)C(=O)O; Boc = CC(C)(C)OC(=O)*; Bn = c1ccc(C*)cc1

Legend:
[1] = target: Human immunodeficiency virus type 1 integrase (Human immunodeficiency virus 1) (UniProt Q7ZJM1); conditions: at 1 mM
[2] = target: Human immunodeficiency virus type 1 integrase (Human immunodeficiency virus 1) (UniProt Q7ZJM1); conditions: at 200 µM
[3] = target: Human immunodeficiency virus type 1 integrase (Human immunodeficiency virus 1) (UniProt Q7ZJM1); assay: Inhibitory activity against HIV-1 integrase at 1 mM
Summary of the method: (§1)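 Integration reaction with HIV-1 integrase, run as in an earlier published method except for the detection step. The integration product was detected with digoxygenin-labelled oligonucleotides and an anti-digoxygenin antibody conjugated to horseradish peroxidase. Compounds were tested at 1 mM, 200 µM and 25 µM.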

[4] = target: Human immunodeficiency virus type 1 integrase (Human immunodeficiency virus 1) (UniProt Q7ZJM1); assay: Inhibitory activity against HIV-1 integrase at 200 uM
Summary of the method: as §1

[5] = target: T1, Human immunodeficiency virus type 1 integrase (Human immunodeficiency virus 1, UniProt Q7ZJM1)
[6] = target: T1, Human immunodeficiency virus type 1 integrase; remark: listed apart in the source
[7] = target: Human immunodeficiency virus type 1 integrase (Human immunodeficiency virus 1) (UniProt Q7ZJM1); assay: Inhibition against HIV-1 integrase at 25 uM
Summary of the method: as §1

[8] = target: Human immunodeficiency virus type 1 integrase (Human immunodeficiency virus 1) (UniProt Q7ZJM1); assay: Inhibitory activity against HIV-1 integrase at 25 uM
Summary of the method: as §1

NCCC[C@H](N)CC(=O)N[C@H]1CNC(=O)[C@H]([C@H]2C[C@H](O)NC(N)=N2)NC(=O)/C(=C/NC(N)=O)NC(=O)[C@H](CO)NC(=O)[C@H](CO)NC1=O (β3hOrn-[Dap]SS[ΔAla(Z-3-ureido)][X1]; lactam 1-C)
inhibition [1]: < 50%
inhibition [2]: < 50%

OC[C@@H](O)[C@@H](O[C@H]1O[C@H](CO)[C@@H](O)[C@H](O)[C@H]1O)[C@H](O)[C@@H](O)CO
inhibition [3]: < 50%
inhibition [4]: < 50%

O=C(/C=C\c1ccc(O)c(O)c1)OC1CC(O)(C(=O)O)CC(OC(=O)/C=C\c2ccc(O)c(O)c2)C1O (centres undefined)
IC50 [5]: 0.64 µM
IC50 [6]: 0.66 µM

Cc1cc(=O)oc2cc(NC(=O)[C@H](CCCN=C(N)N)NC(=O)CN)ccc12 (H-Gly-Arg-{AMC})
inhibition [1]: < 50%
inhibition [2]: < 50%

N/N=C(\S)Nc1ccc(N/C(S)=N/N)cc1
inhibition [7]: < 50%
inhibition [1]: > 50%
inhibition [2]: < 50%

N=C(N)NCCCC(NC(N)=O)C(=O)O (single isomer, unassigned)
inhibition [1]: < 50%
inhibition [2]: < 50%

CN[C@@H]1[C@H](OC2[C@@H](OC3[C@@H](N=C(N)N)[C@H](O)[C@@H](N=C(N)N)[C@H](O)[C@H]3O)O[C@@H](C)[C@]2(O)CO)O[C@@H](CO)[C@H](O)[C@H]1O (some centres undefined)
inhibition [3]: < 50%
inhibition [4]: < 50%

O=C[C@H](O)[C@@H](O)C(O[C@@H]1O[C@H](CO)[C@H](O)[C@H](O)[C@H]1O)[C@H](O)CO (some centres undefined)
inhibition [1]: < 50%
inhibition [2]: < 50%

O=P(O)(O)O[C@@H]1O[C@H](CO)[C@@H](O)[C@H](O)[C@H]1O
inhibition [3]: < 50%
inhibition [4]: < 50%

O=c1c(O)c(-c2ccc(O)c(O)c2)oc2cc(O)c(O)c(O)c12 [QUERCETAGETIN]
IC50 [5]: 1.3 µM
IC50 [6]: 0.6 µM

COC1/C=C/OC2(C)Oc3c(C)c(O)c4c(O)c(c(C=NN5C(C)CN(Cc6ccc([N+](=O)[O-])cc6)CC5C)c(O)c4c3C2=O)NC(=O)/C(C)=C\C=C\C(C)C(O)C(C)C(O)C(C)C(OC(C)=O)C1C (centres undefined)
IC50 [5]: 20.6 µM
IC50 [6]: 19.7 µM

CCNC(=O)[C@H](CCCCN(N)N)NC(=O)CNC(=O)[C@H](CC(C)C)NC(=O)[C@@H](NC(=O)[C@H](O)[C@@H](O)[C@H](O)[C@H](O)CO)C(C)C
inhibition [1]: < 50%
inhibition [2]: < 50%

O=C1c2c(O)ccc(O)c2C(=O)c2c(NCCNCCO)ccc(NCCNCCO)c21 [MITOXANTRONE]
IC50 [5]: 3.8 µM
IC50 [6]: 8 µM

CCCNC(=O)NNC(=O)c1ccccc1NC(=O)NCCC
inhibition [1]: < 50%
inhibition [2]: < 50%

N=C(NCCCCCCNC(=N)NC(=N)Nc1ccc(Cl)cc1)NC(=N)Nc1ccc(Cl)cc1
inhibition [8]: < 50%
inhibition [3]: > 50%
inhibition [4]: < 50%

O=C(CCc1ccc(O)c(O)c1)c1ccc(O)c(O)c1O
IC50 [5]: 1.7 µM
IC50 [6]: 1 µM

O=C(NCNC(=O)NC1C(=O)NC(=O)N1CO)NC1C(=O)NC(=O)N1CO (centres undefined)
inhibition [7]: < 50%
inhibition [1]: > 50%
inhibition [2]: < 50%

OCC(CO)(CO)NCCCNC(CO)(CO)CO
inhibition [3]: < 50%
inhibition [4]: < 50%

O=C(CNC(=O)NCc1ccoc1)NNC(=O)Nc1cccc(Cl)c1
inhibition [1]: < 50%
inhibition [2]: < 50%

Nc1nc(=O)c2c([nH]1)NCC(CNc1ccc(C(=O)N[C@@H](CCC(=O)O)C(=O)O)cc1)=N2
inhibition [8]: < 50%
inhibition [3]: > 50%
inhibition [4]: > 50%

O=C(/C=C/c1ccc(O)c(O)c1)O[C@H]1[C@H](O)C[C@](O)(C(=O)O)C[C@H]1OC(=O)/C=C/c1ccc(O)c(O)c1 (stereo in doubt; form 1)
IC50 [5]: 0.79 µM
IC50 [6]: 0.54 µM

CN[C@@H]1[C@H](O[C@H]2[C@H](O[C@H]3[C@H](O)[C@@H](O)[C@H](N=C(N)N)[C@@H](O)[C@@H]3N=C(N)N)O[C@@H](C)[C@]2(O)C=O)O[C@@H](CO)[C@H](O)[C@H]1O
inhibition [1]: < 50%
inhibition [2]: < 50%

O=C(NCCCCCCNC(=O)NNc1ccccc1)NNc1ccccc1
inhibition [1]: < 50%
inhibition [2]: < 50%

Cc1cccc2c1C(O)=C1C(=O)C3C(O)=C(C(=O)NNC4(C(=O)O)CCCC4)C(=O)[C@@H](N(C)C)[C@@H]3C[C@@H]1C2(C)O (some centres undefined)
IC50 [5]: 1.2 µM
IC50 [6]: 3.6 µM

NC[C@@H](O)c1ccc(OC(=O)[C@H](O)[C@@H](O)C(=O)O)c(OC(=O)[C@H](O)[C@@H](O)C(=O)O)c1
inhibition [7]: < 50%
inhibition [1]: > 50%
inhibition [2]: < 50%

OC[C@H]1O[C@H](OC[C@H]2OC(O)[C@H](O)[C@@H](O)[C@@H]2O)[C@H](O)[C@@H](O)[C@@H]1O (some centres undefined)
inhibition [3]: < 50%
inhibition [4]: < 50%

C[Si](C)(C)C
IC50 [5]: 17 µM
IC50 [6]: 5 µM

Cc1cccc2c1C(O)=C1C(=O)C3C(O)=C(C(=O)NCN4CCN(C(=N)N=C(N)N)CC4)C(=O)[C@@H](N(C)C)[C@@H]3C[C@@H]1C2(C)O (some centres undefined)
IC50 [5]: 0.9 µM
IC50 [6]: 0.3 µM

N[C@H]1[C@@H](OP(=O)(O)O)O[C@H](CO)[C@H](O)[C@@H]1O
inhibition [3]: < 50%
inhibition [4]: < 50%

Cc1cccc2c1C(O)=C1C(=O)C3C(O)=C(C(=O)NCNC(CO)(CO)CO)C(=O)[C@@H](N(C)C)[C@@H]3C[C@@H]1C2(C)O (some centres undefined)
IC50 [5]: 1.1 µM
IC50 [6]: 0.5 µM

O=C(CC(O)CCc1ccc(O)c(O)c1)O[C@H]1Cc2cc(O)c(O)cc2O[C@H]1c1ccc(O)c(O)c1 (some centres undefined)
IC50 [5]: 1.4 µM
IC50 [6]: 1 µM

Cc1cc(O)c2c(=O)c3c(O)cc(O)c4c5c(O)cc(O)c6c(=O)c7c(O)cc(C)c8c1c2c(c34)c(c78)c65 [HYPERICIN]
IC50 [5]: 10 µM

Cc1[nH]n(-c2cccc(NC(=O)Nc3cccc(-n4[nH]c(C)c(/N=N/c5c(O)cc(S(=O)(=O)O)c6cc([N+](=O)[O-])ccc56)c4=O)c3)c2)c(=O)c1/N=N/c1c(O)cc(S(=O)(=O)O)c2cc([N+](=O)[O-])ccc12
inhibition [7]: > 50%
inhibition [1]: > 50%
inhibition [2]: > 50%

O=c1oc2c(O)c(O)cc3c(=O)oc4c(O)c(O)cc1c4c23 [ELLAGIC ACID]
IC50 [5]: 5.1 µM

O=P(O)(O)O[C@H]1O[C@H](CO)[C@@H](O)[C@H](O)[C@@H]1O
inhibition [3]: < 50%
inhibition [4]: < 50%

O=C1c2ccc(O)c(O)c2C(=O)c2c(O)ccc(O)c21 [QUINALIZARIN]
IC50 [5]: 4 µM
IC50 [6]: 1 µM

O=C(/C=C/c1ccc(O)c(O)c1)O[C@H]1[C@H](O)C[C@](O)(C(=O)O)C[C@H]1OC(=O)/C=C/c1ccc(O)c(O)c1 (stereo in doubt; form 2)
IC50 [5]: 0.25 µM
IC50 [6]: 0.46 µM

COc1cccc2c1C(=O)c1c(O)c3c(c(O)c1C2=O)C[C@@](O)(C(=O)CO)C[C@@H]3O[C@H]1C[C@H](N)[C@H](O)[C@H](C)O1 [DOXORUBICIN]
IC50 [5]: 0.9 µM
IC50 [6]: 2.4 µM

NNC(=O)C(O)C(O)C(O)C(O)CO (centres undefined)
inhibition [7]: < 50%
inhibition [1]: > 50%
inhibition [2]: < 50%

O=c1c(O)cccc2cc(O)c(O)c(O)c12 [PURPUROGALLIN]
IC50 [5]: 2.1 µM

O=C(O[C@@H]1Cc2c(O)cc(O)cc2O[C@@H]1c1cc(O)c(O)c(O)c1)c1cc(O)c(O)c(O)c1
inhibition [7]: > 50%
inhibition [1]: > 50%
inhibition [2]: > 50%

NC(=O)c1ccccc1NC(=O)Nc1cc(NC(=O)Nc2ccccc2C(N)=O)c(Br)cc1Br
inhibition [7]: < 50%
inhibition [1]: > 50%
inhibition [2]: > 50%

CCC1C/C(=N\NC(N)=O)C(NNC(N)=O)C(C)C1 (centres undefined)
inhibition [1]: < 50%
inhibition [2]: < 50%

CC(C)C[C@@H](C=O)NC(=O)N[C@H](C(=O)N[C@@H](CCC(N)=O)C(=O)N[C@@H](C)C=O)[C@@H]1CCN=C(N)N1
inhibition [1]: < 50%
inhibition [2]: < 50%

O=C(/C=C\c1ccc(O)c(O)c1)OC1CC(OC(=O)/C=C\c2ccc(O)c(O)c2)(C(=O)O)CC(O)C1O (centres undefined)
IC50 [5]: 0.68 µM
IC50 [6]: 1.08 µM

O=C(NC(CO)(CO)CO)C(=O)NC(CO)(CO)CO
inhibition [3]: < 50%
inhibition [4]: < 50%

C[C@@H]1O[C@@H](OC2C[C@](O)(C(=O)CO)Cc3c(O)c4c(c(O)c32)C(=O)c2c(O)cccc2C4=O)C[C@H](N)[C@@H]1O (some centres undefined)
IC50 [5]: 2.3 µM
IC50 [6]: 4.1 µM

OCCNCCNC(O)C(O)CO (centres undefined)
inhibition [1]: < 50%
inhibition [2]: < 50%

COC(=O)C1(O)C[C@H](O)[C@@H](NC(C)=O)[C@H]([C@H](O)[C@H](O)CO)O1 (some centres undefined)
inhibition [3]: < 50%
inhibition [4]: < 50%

OC[C@@H](O)[C@@H](O)[C@H](O)c1cnc([C@@H](O)[C@H](O)[C@H](O)CO)cn1
inhibition [3]: < 50%
inhibition [4]: < 50%

O=C(/C=C\c1ccc(O)c(O)c1)OC1C(O)CC(OC(=O)/C=C\c2ccc(O)c(O)c2)(C(=O)O)CC1O (centres undefined)
IC50 [5]: 9.5 µM
IC50 [6]: 7.8 µM

N#C/C(=C\c1ccc(O)c(O)c1)C(=O)NCCCNC(=O)/C(C#N)=C/c1ccc(O)c(O)c1
IC50 [5]: 10 µM
IC50 [6]: 3 µM

N=C(N)NCCCCNCCCNC(=N)N
inhibition [3]: < 50%
inhibition [4]: < 50%

CC(C)(C)OC(=O)N[C@@H](COCc1ccccc1)C(=O)NCC(=O)N[C@@H](CCCN=C(N)N)C(=O)Nc1ccc([N+](=O)[O-])cc1 (Boc-Ser(Bn)-Gly-Arg-pNA)
inhibition [7]: < 50%
inhibition [1]: > 50%
inhibition [2]: < 50%

NC(N)=Nc1nc(CSCC/C(N)=N/S(N)(=O)=O)cs1
inhibition [1]: < 50%
inhibition [2]: < 50%

CCCCCCCCCCCCC/C=C/C(O)C(N)CO[C@@H]1O[C@H](CO)[C@H](O)[C@H](O)[C@H]1O (some centres undefined)
inhibition [7]: < 50%
inhibition [1]: > 50%
inhibition [2]: < 50%

CC(=O)NC1=C(O)C[C@@](O)(C(=O)O)O[C@H]1[C@@H](O)[C@H](O)CO
inhibition [3]: < 50%
inhibition [4]: < 50%

OC[C@H]1O[C@@H](SC2O[C@H](CO)[C@H](O)[C@H](O)[C@H]2O)[C@H](O)[C@@H](O)[C@H]1O (some centres undefined)
inhibition [1]: < 50%
inhibition [2]: < 50%
